{
  "source": "ChEMBL document CHEMBL1122861",
  "about": "“Synthesis and activity profiles of novel cyclic opioid peptide monomers and dimers” (J Med Chem, 1985)",
  "key": {"Cavia porcellus [1]": {"organism": "Cavia porcellus", "experiment": "Tested for sensitivity to naloxone in the guinea pig ileum assay.", "type": "functional", "in_short": "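Electrically stimulated guinea pig ileum. IC50 was determined with and without a fixed 5 nM naloxone. Ke for naloxone as antagonist was derived from the ratio of those IC50 values.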"}, "Cavia porcellus [2]": {"organism": "Cavia porcellus", "experiment": "Tested for inhibition of electrically evoked contractions of the guinea pig ileum(GPI).", "type": "functional", "in_short": "(§1)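 Isolated tissue bioassay, electrically evoked contractions; inhibition measured. A log dose–response curve with [Leu5]enkephalin as standard was run on each ileum or vas preparation. Test-peptide IC50 values were normalized against that standard by a published procedure. Mean of three determinations ±SEM.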"}, "Mus musculus": {"organism": "Mus musculus", "experiment": "Tested for inhibition of electrically evoked contractions of the mouse vas deferens(MVD).", "type": "functional", "in_short": "as §1"}, "Mu-type opioid receptor": {"target": "Mu-type opioid receptor (Rattus norvegicus, UniProt P33535)", "sequence (P33535 whole entry)": "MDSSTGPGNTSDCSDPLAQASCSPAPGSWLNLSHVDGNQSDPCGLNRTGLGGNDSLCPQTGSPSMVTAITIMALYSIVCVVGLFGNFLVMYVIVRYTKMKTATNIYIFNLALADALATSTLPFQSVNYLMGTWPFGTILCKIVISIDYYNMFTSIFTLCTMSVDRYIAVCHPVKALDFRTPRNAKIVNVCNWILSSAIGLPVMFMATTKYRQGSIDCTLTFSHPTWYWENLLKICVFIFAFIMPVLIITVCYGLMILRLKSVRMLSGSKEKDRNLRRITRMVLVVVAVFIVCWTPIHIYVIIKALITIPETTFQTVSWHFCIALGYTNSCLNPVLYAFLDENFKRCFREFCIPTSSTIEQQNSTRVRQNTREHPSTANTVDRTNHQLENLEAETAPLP", "experiment": "Evaluated for its ability to displace [3H]DAGO binding to Opioid receptor mu 1 from rat brain homogenate", "type": "tissue-based"}, "[3]": {"target": "Delta-type opioid receptor (Rattus norvegicus, UniProt P33533)", "sequence (P33533 whole entry)": "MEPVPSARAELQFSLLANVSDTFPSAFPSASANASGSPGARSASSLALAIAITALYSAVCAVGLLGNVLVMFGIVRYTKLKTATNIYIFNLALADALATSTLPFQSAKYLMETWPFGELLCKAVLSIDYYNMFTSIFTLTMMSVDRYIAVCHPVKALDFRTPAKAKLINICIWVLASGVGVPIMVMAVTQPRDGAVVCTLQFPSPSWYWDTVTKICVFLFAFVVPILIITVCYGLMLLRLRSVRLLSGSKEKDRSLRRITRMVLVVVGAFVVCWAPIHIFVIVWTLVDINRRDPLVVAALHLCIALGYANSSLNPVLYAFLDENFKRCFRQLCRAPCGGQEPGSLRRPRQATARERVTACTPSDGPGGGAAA", "experiment": "Displacement of [3H]DSLET from Opioid receptor delta 1 from rat brain homogenate", "type": "tissue-based"}},
  "note": "Where a SMILES comes first, the peptide text is derived from it. Bridges are numbered along the chain shown (N, C = ends). [ ]: non-standard residue; d: D form. Orn = NCCC[C@H](N)C(=O)O",
  "data": [
    {"smiles": "NC(=O)[C@@H]1CCC(=O)NCCCC[C@@H](NC(=O)[C@@H](N)Cc2ccc(O)cc2)C(=O)N[C@@H](Cc2ccccc2)C(=O)N1", "note": "[listing 1 of 2 here]", "values": [
      {"measurement": "Ke", "setting": "Cavia porcellus [1]", "value": 1.8, "unit": "nM"}
    ]},
    {"smiles": "NC(=O)[C@@H]1CC(=O)NCCC[C@@H](NC(=O)[C@@H](N)Cc2ccc(O)cc2)C(=O)N[C@@H](Cc2ccccc2)C(=O)N[C@H](C(N)=O)CC(=O)NCCC[C@@H](NC(=O)[C@@H](N)Cc2ccc(O)cc2)C(=O)N[C@@H](Cc2ccccc2)C(=O)N1", "note": "[listing 1 of 2 here]", "values": [
      {"measurement": "IC50", "setting": "Cavia porcellus [2]", "value": 111, "unit": "nM"},
      {"measurement": "IC50", "setting": "Mus musculus", "value": 99.1, "unit": "nM"},
      {"measurement": "Ki", "setting": "Mu-type opioid receptor", "value": 25.6, "unit": "nM"},
      {"measurement": "Ki", "setting": "[3]", "value": 42.2, "unit": "nM"}
    ]},
    {"smiles": "NC(=O)[C@@H]1CCCNC(=O)C[C@@H](NC(=O)[C@@H](N)Cc2ccc(O)cc2)C(=O)N[C@@H](Cc2ccccc2)C(=O)N[C@H](C(N)=O)CCCNC(=O)C[C@@H](NC(=O)[C@@H](N)Cc2ccc(O)cc2)C(=O)N[C@@H](Cc2ccccc2)C(=O)N1", "note": "[listing 1 of 2 here]", "values": [
      {"measurement": "Ke", "setting": "Cavia porcellus [1]", "value": 1.62, "unit": "nM"}
    ]},
    {"smiles": "CC(C)C[C@@H]1NC(=O)[C@H](NC(=O)[C@@H](N)Cc2ccc(O)cc2)CCCNC(=O)C[C@@H](C(N)=O)NC1=O", "values": [
      {"measurement": "IC50", "setting": "Cavia porcellus [2]", "value": 5410, "unit": "nM"},
      {"measurement": "IC50", "setting": "Mus musculus", "value": 40400, "unit": "nM"},
      {"measurement": "Ki", "setting": "Mu-type opioid receptor", "value": 6800, "unit": "nM"},
      {"measurement": "Ki", "setting": "[3]", "value": 8160, "unit": "nM"}
    ]},
    {"smiles": "NC(=O)[C@@H]1CCC(=O)NCCC[C@@H](NC(=O)[C@@H](N)Cc2ccc(O)cc2)C(=O)NCC(=O)N1", "values": [
      {"measurement": "IC50", "setting": "Cavia porcellus [2]", "value": 8750, "unit": "nM"},
      {"measurement": "IC50", "setting": "Mus musculus", "value": "> 40000", "unit": "nM"},
      {"measurement": "Ki", "setting": "Mu-type opioid receptor", "value": 1760, "unit": "nM"},
      {"measurement": "Ki", "setting": "[3]", "value": 4990, "unit": "nM"}
    ]},
    {"smiles": "NC(=O)[C@@H]1CCCCNC(=O)CC[C@@H](NC(=O)[C@@H](N)Cc2ccc(O)cc2)C(=O)N[C@@H](Cc2ccccc2)C(=O)N1", "note": "[listing 1 of 2 here]", "values": [
      {"measurement": "Ke", "setting": "Cavia porcellus [1]", "value": 0.81, "unit": "nM"}
    ]},
    {"smiles": "NC(=O)[C@@H]1CC(=O)NCCC[C@@H](NC(=O)[C@@H](N)Cc2ccc(O)cc2)C(=O)N[C@@H](Cc2ccccc2)C(=O)N[C@H](C(N)=O)CC(=O)NCCC[C@@H](NC(=O)[C@@H](N)Cc2ccc(O)cc2)C(=O)N[C@@H](Cc2ccccc2)C(=O)N1", "note": "[listing 2 of 2 here]", "values": [
      {"measurement": "Ke", "setting": "Cavia porcellus [1]", "value": 1.36, "unit": "nM"}
    ]},
    {"smiles": "NC(=O)[C@@H]1CCC(=O)NCCCC[C@@H](NC(=O)[C@@H](N)Cc2ccc(O)cc2)C(=O)N[C@@H](Cc2ccccc2)C(=O)N1", "note": "[listing 2 of 2 here]", "values": [
      {"measurement": "IC50", "setting": "Cavia porcellus [2]", "value": 2.93, "unit": "nM"},
      {"measurement": "IC50", "setting": "Mus musculus", "value": 5.21, "unit": "nM"},
      {"measurement": "Ki", "setting": "Mu-type opioid receptor", "value": 1.43, "unit": "nM"},
      {"measurement": "Ki", "setting": "[3]", "value": 4.36, "unit": "nM"}
    ]},
    {"smiles": "NC(=O)[C@@H]1CCCNC(=O)C[C@@H](NC(=O)[C@@H](N)Cc2ccc(O)cc2)C(=O)N[C@@H](Cc2ccccc2)C(=O)N1", "note": "(H-Y[dD]F[Orn]-NH2; lactam 2-4) [listing 1 of 2 here]", "values": [
      {"measurement": "Ke", "setting": "Cavia porcellus [1]", "value": 1.28, "unit": "nM"}
    ]},
    {"smiles": "NC(=O)[C@@H]1CCCCNC(=O)CC[C@@H](NC(=O)[C@@H](N)Cc2ccc(O)cc2)C(=O)N[C@@H](Cc2ccccc2)C(=O)N1", "note": "[listing 2 of 2 here]", "values": [
      {"measurement": "IC50", "setting": "Cavia porcellus [2]", "value": 7.99, "unit": "nM"},
      {"measurement": "IC50", "setting": "Mus musculus", "value": 101, "unit": "nM"},
      {"measurement": "Ki", "setting": "Mu-type opioid receptor", "value": 0.994, "unit": "nM"},
      {"measurement": "Ki", "setting": "[3]", "value": 49.3, "unit": "nM"}
    ]},
    {"smiles": "NC(=O)[C@@H]1CCCNC(=O)C[C@@H](NC(=O)[C@@H](N)Cc2ccc(O)cc2)C(=O)N[C@@H](Cc2ccccc2)C(=O)N[C@H](C(N)=O)CCCNC(=O)C[C@@H](NC(=O)[C@@H](N)Cc2ccc(O)cc2)C(=O)N[C@@H](Cc2ccccc2)C(=O)N1", "note": "[listing 2 of 2 here]", "values": [
      {"measurement": "IC50", "setting": "Cavia porcellus [2]", "value": 1160, "unit": "nM"},
      {"measurement": "IC50", "setting": "Mus musculus", "value": 579, "unit": "nM"},
      {"measurement": "Ki", "setting": "Mu-type opioid receptor", "value": 85.9, "unit": "nM"},
      {"measurement": "Ki", "setting": "[3]", "value": 129, "unit": "nM"}
    ]},
    {"smiles": "NC(=O)[C@@H]1CCCNC(=O)C[C@@H](NC(=O)[C@@H](N)Cc2ccc(O)cc2)C(=O)N[C@@H](Cc2ccccc2)C(=O)N1", "note": "(H-Y[dD]F[Orn]-NH2; lactam 2-4) [listing 2 of 2 here]", "values": [
      {"measurement": "IC50", "setting": "Cavia porcellus [2]", "value": 522, "unit": "nM"},
      {"measurement": "IC50", "setting": "Mus musculus", "value": 8570, "unit": "nM"}
    ]}
  ]
}
